Assays:
[1] = biological target: Histone deacetylase 3/NCoR1 (Homo sapiens, UniProt O15379); test: Inhibition of recombinant human HDAC3/NCOR1 assessed as decrease in deacetylation of FLUOR DE LYS SIRT1 substrate preincubated for 10 mins followed by substrate addition and measured after 30 mins by fluorescence based assay; assay type: protein-complex assay
Histone deacetylase 8 = biological target: T1, Histone deacetylase 8 (Homo sapiens, UniProt Q9BY41); test: Inhibition of recombinant human HDAC8 assessed as decrease in deacetylation of FLUOR DE LYS substrate preincubated for 10 mins followed by substrate addition and measured after 30 mins by fluorescence based assay
T1 sequence (Q9BY41 whole entry): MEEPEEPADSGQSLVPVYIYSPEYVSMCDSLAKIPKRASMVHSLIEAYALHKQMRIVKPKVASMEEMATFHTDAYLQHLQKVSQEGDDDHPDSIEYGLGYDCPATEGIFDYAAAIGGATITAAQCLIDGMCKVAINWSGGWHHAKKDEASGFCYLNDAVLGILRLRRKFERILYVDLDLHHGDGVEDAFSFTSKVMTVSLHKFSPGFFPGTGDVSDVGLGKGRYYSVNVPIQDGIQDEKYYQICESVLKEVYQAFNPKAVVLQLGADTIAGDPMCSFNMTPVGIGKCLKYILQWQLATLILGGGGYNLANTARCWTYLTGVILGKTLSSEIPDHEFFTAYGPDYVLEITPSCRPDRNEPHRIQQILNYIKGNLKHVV

Histone deacetylase 1 = Histone deacetylase 1 (Homo sapiens, UniProt Q13547); test: Inhibition of recombinant human His tagged HDAC1 expressed in baculovirus infected insect cells assessed as decrease in deacetylation of FLUOR DE LYS Green substrate preincubated for 10 mins followed by substrate addition and measured after 30 mins by fluorescence based assay
HCT-116 = test: Antiproliferative activity against human HCT116 cells assessed as growth inhibition at 2 uM after 72 hrs by CCK-8 assay relative to control; assay type: functional; settings: HCT-116, 72 h, read-out: GI
HeLa = test: Antiproliferative activity against human HeLa cells assessed as growth inhibition at 8 uM after 72 hrs by CCK-8 assay relative to control; assay type: functional; settings: read-out: GI
A549 [2] = test: Antiproliferative activity against human A549 cells assessed as decrease in cell viability after 72 hrs by CCK-8 assay; assay type: functional, cell-based; settings: A549, 72 h
Summary of the method: (§1)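 Cells grown to 70–85% confluence (A375, A549, HCT116 in RPMI1640; HeLa, SMMC7721 in DMEM; 10% FBS, 37 °C, 5% CO2), seeded 4000/well, dosed after 12 h across a concentration range, incubated 72 h, then CCK-8 for 1 h; absorbance at 450 nm. IC50 as mean ± SD of three separate experiments.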

A-375 = test: Antiproliferative activity against human A375 cells assessed as decrease in cell viability after 72 hrs by CCK-8 assay; assay type: functional, cell-based; settings: A-375, 72 h; summary of the method: as §1
SMMC-7721 = test: Antiproliferative activity against human SMMC7721 cells assessed as decrease in cell viability after 72 hrs by CCK-8 assay; assay type: functional, cell-based; settings: SMMC-7721, 72 h; summary of the method: as §1
NIH3T3 = test: Cytotoxicity against mouse NIH/3T3 cells assessed as reduction in cell viability after 72 hrs by CCK-8 assay; assay type: cell-based; settings: NIH3T3, 72 h
A549 [3] = test: Induction of apoptosis in human A549 cells after 48 hrs by Annexin V-FITC/propidium iodide staining based flow cytometry; assay type: functional, cell-based
Summary of the method: (§2)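 A549 seeded 4×10⁶ cells/well, dosed after 12 h with compound at various concentrations, harvested after 48 h. Resuspended in annexin-binding buffer, stained with Annexin V-FITC and propidium iodide for 15 min in the dark, analysed by flow cytometry; means of three separate experiments.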

A549 [4] = test: Induction of apoptosis in human A549 cells assessed as early apoptotic cells at 0.5 uM after 48 hrs by Annexin V-FITC/propidium iodide staining based flow cytometry (reference value: 1.19%); assay type: functional; summary of the method: as §2
A549 [5] = test: Induction of apoptosis in human A549 cells assessed as early apoptotic cells at 1 uM after 48 hrs by Annexin V-FITC/propidium iodide staining based flow cytometry (reference value: 1.19%); assay type: functional; summary of the method: as §2
A549 [6] = test: Induction of apoptosis in human A549 cells assessed as late apoptotic cells at 1 uM after 48 hrs by Annexin V-FITC/propidium iodide staining based flow cytometry (reference value: 0.637%); assay type: functional; summary of the method: as §2
A549 [7] = test: Induction of apoptosis in human A549 cells assessed as early apoptotic cells at 2 uM after 48 hrs by Annexin V-FITC/propidium iodide staining based flow cytometry (reference value: 1.19%); assay type: functional; summary of the method: as §2
A549 [8] = test: Induction of apoptosis in human A549 cells assessed as late apoptotic cells at 2 uM after 48 hrs by Annexin V-FITC/propidium iodide staining based flow cytometry (reference value: 0.637%); assay type: functional; summary of the method: as §2
A549 [9] = test: Induction of apoptosis in human A549 cells assessed as necrotic cells at 2 uM after 48 hrs by Annexin V-FITC/propidium iodide staining based flow cytometry (reference value: 0.135%); assay type: functional; summary of the method: as §2
A549 [10] = test: Cell cycle arrest in human A549 cells assessed as accumulation of cells at S phase at 0.5 uM after 48 hrs by propidium iodide staining-based flow cytometry (reference value: 12.83%); assay type: functional
A549 [11] = test: Cell cycle arrest in human A549 cells assessed as accumulation of cells at S phase at 1 uM after 48 hrs by propidium iodide staining-based flow cytometry (reference value: 12.83%); assay type: functional
A549 [12] = test: Cell cycle arrest in human A549 cells assessed as accumulation of cells at G2/M phase at 1 uM after 48 hrs by propidium iodide staining-based flow cytometry (reference value: 13.62%); assay type: functional
A549 [13] = test: Cell cycle arrest in human A549 cells assessed as accumulation of cells at G0/G1 phase at 2 uM after 48 hrs by propidium iodide staining-based flow cytometry (reference value: 73.35%); assay type: functional
A549 [14] = test: Cell cycle arrest in human A549 cells assessed as accumulation of cells at G2/M phase at 2 uM after 48 hrs by propidium iodide staining-based flow cytometry (reference value: 13.62%); assay type: functional
[15] = AUC (0 to infinity) in ICR mouse at 4 mg/kg, iv after 0.08 to 24 hrs by LC-MS/MS analysis; assay type: ADME, organism-based; design: dose 4 mg/kg, time infinity, route intravenous; settings: in vivo
Summary of the method: (§3)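 Male ICR mice (29.7~37.4 g), single iv dose 4 mg/kg in DMSO:40% SBE-β-CD 20:80 (v/v). Retro-orbital blood at 0.08–24 h into EDTA-K2 tubes; plasma protein-precipitated with acetonitrile containing internal standards, analysed by LC-MS/MS; n=3 per time point; noncompartmental analysis.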

[16] = Volume of distribution at steady state n ICR mouse at 4 mg/kg, iv after 0.08 to 24 hrs by LC-MS/MS analysis; assay type: ADME, organism-based; settings: in vivo, read-out: Vdss; summary of the method: as §3
A549 [17] = test: Antitumor activity against human A549 cells xenografted in Balb/c nude mouse assessed as tumor growth inhibition at 25 mg/kg, ip administered twice per day for 21 days relative to control; assay type: functional; settings: 504 h, read-out: TGI
Summary of the method: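 Female BALB/c nude mice, 5–6 weeks, implanted s.c. in right axilla with 3×10⁶ A549 cells; randomized at ~95 mm³ tumor volume, 4 per group. Dosed ip 25 mg/kg twice daily for 21 days; vehicle controls got DMA & 5% Solutol HS-15 (5:95). Tumor size (V=length×width²/2) and body weight measured every 3 days; TGI from volume change relative to control.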

Chain of Histone deacetylase 1 (Q13547 whole entry): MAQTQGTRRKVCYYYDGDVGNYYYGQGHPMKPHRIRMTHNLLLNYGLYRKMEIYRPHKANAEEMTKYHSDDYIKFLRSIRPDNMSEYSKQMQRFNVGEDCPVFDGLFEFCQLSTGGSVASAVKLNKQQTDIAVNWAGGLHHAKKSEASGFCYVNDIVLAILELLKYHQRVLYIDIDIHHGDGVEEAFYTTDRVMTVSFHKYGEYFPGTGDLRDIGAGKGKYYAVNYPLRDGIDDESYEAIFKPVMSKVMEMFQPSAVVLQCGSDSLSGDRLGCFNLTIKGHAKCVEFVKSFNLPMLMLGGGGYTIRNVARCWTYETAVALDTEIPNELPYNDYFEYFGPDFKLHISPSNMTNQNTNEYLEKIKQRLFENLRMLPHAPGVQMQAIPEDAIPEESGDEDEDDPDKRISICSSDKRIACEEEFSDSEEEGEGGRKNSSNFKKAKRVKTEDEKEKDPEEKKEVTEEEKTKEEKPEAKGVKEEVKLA
Chain of Histone deacetylase 3/NCoR1 (O15379 whole entry): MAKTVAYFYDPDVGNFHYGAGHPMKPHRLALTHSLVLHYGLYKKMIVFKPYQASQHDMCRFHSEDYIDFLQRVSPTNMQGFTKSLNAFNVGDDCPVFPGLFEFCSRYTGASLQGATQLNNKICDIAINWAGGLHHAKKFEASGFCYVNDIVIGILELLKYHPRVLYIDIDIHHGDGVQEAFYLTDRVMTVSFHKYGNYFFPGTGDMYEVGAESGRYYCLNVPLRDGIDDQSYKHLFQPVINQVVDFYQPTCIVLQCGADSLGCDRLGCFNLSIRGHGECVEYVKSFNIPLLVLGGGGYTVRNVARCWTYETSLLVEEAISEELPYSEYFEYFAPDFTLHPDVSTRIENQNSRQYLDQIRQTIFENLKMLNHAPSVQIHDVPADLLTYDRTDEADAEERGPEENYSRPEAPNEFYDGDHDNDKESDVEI
Chain of Histone deacetylase 3/NCoR1 (O75376 whole entry, further chain): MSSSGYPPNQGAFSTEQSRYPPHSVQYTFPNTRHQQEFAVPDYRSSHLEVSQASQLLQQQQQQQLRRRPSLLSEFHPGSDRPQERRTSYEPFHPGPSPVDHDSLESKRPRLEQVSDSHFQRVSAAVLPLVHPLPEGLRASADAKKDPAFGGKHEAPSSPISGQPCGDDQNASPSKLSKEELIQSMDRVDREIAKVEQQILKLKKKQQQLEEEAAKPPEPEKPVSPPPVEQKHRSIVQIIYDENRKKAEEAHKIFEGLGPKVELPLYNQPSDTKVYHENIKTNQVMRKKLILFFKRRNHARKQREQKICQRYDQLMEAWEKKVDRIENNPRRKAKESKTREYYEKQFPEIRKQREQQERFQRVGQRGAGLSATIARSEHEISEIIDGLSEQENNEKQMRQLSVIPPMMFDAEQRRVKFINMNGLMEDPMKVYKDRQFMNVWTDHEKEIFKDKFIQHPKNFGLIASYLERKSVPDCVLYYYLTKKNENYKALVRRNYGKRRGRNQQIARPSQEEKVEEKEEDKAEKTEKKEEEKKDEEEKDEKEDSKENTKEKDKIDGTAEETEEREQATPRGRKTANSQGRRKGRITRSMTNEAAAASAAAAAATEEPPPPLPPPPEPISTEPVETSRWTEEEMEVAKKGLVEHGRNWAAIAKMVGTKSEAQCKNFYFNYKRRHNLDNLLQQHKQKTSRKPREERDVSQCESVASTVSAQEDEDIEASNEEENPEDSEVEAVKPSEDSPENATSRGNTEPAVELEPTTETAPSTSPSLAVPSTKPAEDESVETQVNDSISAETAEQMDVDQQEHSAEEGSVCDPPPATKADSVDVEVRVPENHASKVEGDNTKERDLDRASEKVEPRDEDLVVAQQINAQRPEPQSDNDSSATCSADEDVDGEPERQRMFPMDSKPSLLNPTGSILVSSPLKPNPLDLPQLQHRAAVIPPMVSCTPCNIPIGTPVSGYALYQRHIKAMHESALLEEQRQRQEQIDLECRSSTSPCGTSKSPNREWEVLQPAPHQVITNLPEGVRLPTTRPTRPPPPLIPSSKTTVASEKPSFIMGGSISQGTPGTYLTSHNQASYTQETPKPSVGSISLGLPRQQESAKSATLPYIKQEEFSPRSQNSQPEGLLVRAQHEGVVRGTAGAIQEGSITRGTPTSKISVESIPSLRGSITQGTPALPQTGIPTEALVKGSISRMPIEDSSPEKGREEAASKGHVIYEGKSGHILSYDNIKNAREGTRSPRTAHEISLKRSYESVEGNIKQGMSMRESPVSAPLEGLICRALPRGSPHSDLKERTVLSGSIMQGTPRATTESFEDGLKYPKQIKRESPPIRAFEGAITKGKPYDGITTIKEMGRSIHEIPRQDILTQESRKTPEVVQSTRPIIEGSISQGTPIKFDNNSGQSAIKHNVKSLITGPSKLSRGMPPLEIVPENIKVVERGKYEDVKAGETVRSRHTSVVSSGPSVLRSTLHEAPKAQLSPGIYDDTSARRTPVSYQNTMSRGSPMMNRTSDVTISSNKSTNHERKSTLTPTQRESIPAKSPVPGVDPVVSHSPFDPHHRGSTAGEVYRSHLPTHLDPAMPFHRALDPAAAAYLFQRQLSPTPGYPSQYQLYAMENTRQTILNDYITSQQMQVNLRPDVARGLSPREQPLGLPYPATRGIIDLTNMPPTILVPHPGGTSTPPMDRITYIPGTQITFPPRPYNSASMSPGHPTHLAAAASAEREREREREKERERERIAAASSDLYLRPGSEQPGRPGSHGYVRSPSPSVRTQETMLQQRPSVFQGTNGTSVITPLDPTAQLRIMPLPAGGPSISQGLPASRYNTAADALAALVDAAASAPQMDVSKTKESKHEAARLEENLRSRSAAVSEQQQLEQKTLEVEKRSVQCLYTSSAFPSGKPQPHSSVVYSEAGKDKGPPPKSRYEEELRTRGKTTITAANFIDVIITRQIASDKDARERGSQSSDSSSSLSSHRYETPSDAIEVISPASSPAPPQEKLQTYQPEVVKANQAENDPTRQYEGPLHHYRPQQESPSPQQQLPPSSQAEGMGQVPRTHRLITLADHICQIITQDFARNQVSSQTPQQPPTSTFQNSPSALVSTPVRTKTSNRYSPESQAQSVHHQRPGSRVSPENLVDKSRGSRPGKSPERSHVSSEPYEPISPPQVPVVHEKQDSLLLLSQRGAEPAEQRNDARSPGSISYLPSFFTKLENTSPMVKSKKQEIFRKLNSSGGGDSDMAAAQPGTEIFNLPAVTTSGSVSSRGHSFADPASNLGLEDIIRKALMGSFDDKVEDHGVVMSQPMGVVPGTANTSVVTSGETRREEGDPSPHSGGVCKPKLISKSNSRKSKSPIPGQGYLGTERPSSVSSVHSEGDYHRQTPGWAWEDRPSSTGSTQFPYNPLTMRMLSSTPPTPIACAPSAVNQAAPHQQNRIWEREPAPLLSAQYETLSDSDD

IC50 [1] [nM] | IC50 (Histone deacetylase 8) [nM] | IC50 (Histone deacetylase 1) [nM] | IC50 (A549 [2]) [nM] | IC50 (A-375) [nM] | IC50 (SMMC-7721) [nM] | SMILES | inhibition of growth at 2 µM (HCT-116) [%] | inhibition of growth at 8 µM (HeLa) [%] | IC50 (NIH3T3) [nM] | Activity (A549 [3]) | Activity (A549 [4]) [%] | Activity (A549 [5]) [%] | Activity (A549 [6]) [%] | Activity (A549 [7]) [%] | Activity (A549 [8]) [%] | Activity (A549 [9]) [%] | Activity (A549 [10]) [%] | Activity (A549 [11]) [%] | Activity (A549 [12]) [%] | Activity (A549 [13]) [%] | further results
136 | > 32000 | 16 | 2570 | 3010 | 2170 | COc1ccc(SCc2ccc(C(=O)Nc3ccccc3N)cc2)cc1 | 73.3 | 79.7 | 4040 | Dose-dependent effect | 5.21 | 19.8 | 10.8 | 5.65 | 26.6 | 20.3 | 17.55 | 20.63 | 38.3 | 39.3 | Activity (A549 [14]): 48.06%; AUC(0-inf) [15]: 740 ng·h/mL; Vd [16]: 1.74 L/kg; inhibition in vivo at 25 mg/kg (A549 [17]): 57.9%
215 | > 32000 | 71 | 3040 | 2420 | 1750 | CCc1ccc(SCc2ccc(C(=O)Nc3ccccc3N)cc2)cc1 | 40.7 | 71 | 3660 | Dose-dependent effect | 11 | 6.52 | 14.6 | 6.55 | 16.7 | 13.2 | 12.56 | 9.74 | 59.87 | 24 | Activity (A549 [14]): 66.48%; AUC(0-inf) [15]: 874 ng·h/mL; Vd [16]: 3.46 L/kg; inhibition in vivo at 25 mg/kg (A549 [17]): 62.7%

From ChEMBL document CHEMBL4396885, “Thioether-based 2-aminobenzamide derivatives: Novel HDAC inhibitors with potent in vitro and in vivo antitumor activity” (Eur J Med Chem, 2019)
